From ChEMBL document CHEMBL4041463, “Pyrazolo[1,5-a]pyridine-3-carboxamide hybrids: Design, synthesis and evaluation of anti-tubercular activity” (Eur J Med Chem, 2017) come the findings set out here.

≈ marks a conversion by molar mass, not a printed value.

The test deals with Mycobacterium tuberculosis. In words: Antitubercular activity against Mycobacterium tuberculosis H37Rv measured on day 7 post dose by microplate alamar blue assay. Type of test: functional. The note with it: 168 h. The gist of the method:
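MABA against H37Rv in 7H12 medium, two-fold dilutions, final 0.05–5 or 0.004–1 µg/mL (DMSO stocks 5 or 2 mg/mL). Inoculum 2×10⁵ cfu/mL, 37 °C. On day 7, Tween 80 and Alamar Blue added; fluorescence (ex 530/em 590) read after 16–24 h. MIC = interpolated lowest concentration giving ≥90% fluorescence reduction versus bacteria-only controls. INH and RIF as controls.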
In general terms: Resazurin is reduced to fluorescent resorufin, in cell work by metabolically active cells.
By MIC90 is commonly meant the lowest concentration that inhibits either 90% of growth or 90% of the strains tested, depending on the study. On to `CCc1nn2ccc(Cl)cc2c1C(=O)NCC1CCN(CC23CC4CC(CC(C4)C2)C3)CC1`, for which the MIC90 was greater than 1 µg/mL.
The figure for `CCc1nn2ccc(Cl)cc2c1C(=O)NCc1ccc(-c2ccc(OC(F)(F)F)cc2)nc1` is 0.2 µg/mL (≈ 0.421 µM); for `CCc1nn2ccc(Cl)cc2c1C(=O)NC/C=C(\C)CCC=C(C)C` it is 0.17 µg/mL (≈ 0.472 µM).
In turn, `CO[C@H]1/C=C/O[C@@]2(C)Oc3c(C)c(O)c4c(O)c(c(/C=N/N5CCN(C)CC5)c(O)c4c3C2=O)NC(=O)/C(C)=C\C=C\[C@H](C)[C@H](O)[C@@H](C)[C@@H](O)[C@@H](C)[C@H](OC(C)=O)[C@@H]1C` [RIFAMPIN] had an MIC90 of 0.003 µg/mL (≈ 0.00365 µM). Against the preceding molecule, the MIC90 is about 57-fold lower.
The figure for `Cc1ccn2nc(C)c(C(=O)NCc3ccc(N4CCC(Oc5ccc(OC(F)(F)F)cc5)CC4)cc3)c2c1` is 0.006 µg/mL (≈ 0.0111 µM); for `NNC(=O)c1ccncc1` [ISONIAZID] it is 0.1 µg/mL (≈ 0.729 µM); for `Cc1ccn2nc(C)c(C(=O)NCc3ccc(OC(F)(F)F)cc3)c2c1` it is 0.91 µg/mL (≈ 2.5 µM).
